Data published in ChEMBL document CHEMBL4689842, “EUbOPEN Chemogenomics Library wave 1” (2021).
Where “and” joins values, the source holds several entries; their conditions need not be identical. Identical values can stand only once.

Tests used:
Type in all cases: toxicity, cell-based
U2OS [1] = experiment: Multiplex assay against U2OS; conditions: human, 48 h, 10 µM, compound concentration 10 uM
Method in brief: (§1)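 Imaging took place on a CQ1 microscope at 37°C and 5% CO2 once compound had been added to live cells stained at seeding with Hoechst33342, BioTracker Green Microtubule Cytoskeleton Dye, MitoTracker Red and Annexin V Alexa Fluor 680. CellPathfinder machine-learning gating classed cells as Hoechst high-intensity objects or normal cells, classed normal cells as having healthy, pyknosed or fragmented nuclei, and classed pyknosed cells as mitotic or apoptotic. Tubulin, mitochondrial-mass and membrane-permeability phenotypes are per cents of the healthy-nucleus cells.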

Fibroblast [2] = experiment: Incucyte cell viability with human fibroblast; conditions: 10 µM, compound concentration 10 uM; also: filed as whole numbers so only -1 and 0 and 1 occur
U2OS [3] = experiment: Incucyte cell viability with U2OS; conditions: human, 10 µM, compound concentration 10 uM; also: filed as whole numbers so only -1 and 0 and 1 occur
Fibroblast [4] = experiment: Multiplex assay against human fibroblast; conditions: 10 µM, compound concentration 10 uM; method in brief: as §1
[5] = 6 h, replicate number 1, timepoint 6 hours
[6] = 12 h, replicate number 1, timepoint 12 hours
[7] = 18 h, replicate number 1, timepoint 18 hours
[8] = 24 h, replicate number 1, timepoint 24 hours
[9] = 24 h, replicate number 2, timepoint 24 hours

CCOCCn1cc(C(=O)Nc2ccc(-n3nc(-c4cccnc4)cc3C(F)(F)F)cn2)ccc1=O [BI 1935]
Population Fragmented Nuclei (%) (U2OS [1]; replicate 1): 16% | Population Healthy Nuclei (%) (U2OS [1]; replicate 1): 64% | Population Hoechst High Intensity Objects (%) (U2OS [1]; replicate 1): 10% | Population Membrane Permeable-Phenotype (%) (U2OS [1]; replicate 1): 15% | Population Mitochondria Different-Phenotype (%) (U2OS [1]; replicate 1): 26% | Population Mitotic Cells (%) (U2OS [1]; replicate 1): 48% | Population Normal (%) (U2OS [1]; replicate 1): 89% | Population Pyknosed Nuclei (%) (U2OS [1]; replicate 1): 19% | Population Tubulin-Different-Phenotype (%) (U2OS [1]; replicate 1): 51% | Total Cell Count (U2OS [1]; replicate 1): 178 | Population Apoptotic (%) (U2OS [1]; replicate 2): 52% | Population Fragmented Nuclei (%) (U2OS [1]; replicate 2): 7% | Population Healthy Nuclei (%) (U2OS [1]; replicate 2): 73% | Population Hoechst High Intensity Objects (%) (U2OS [1]; replicate 2): 4% | Population Membrane Permeable-Phenotype (%) (U2OS [1]; replicate 2): 17% | Population Mitochondria Different-Phenotype (%) (U2OS [1]; replicate 2): 30% | Population Mitotic Cells (%) (U2OS [1]; replicate 2): 47% | Population Normal (%) (U2OS [1]; replicate 2): 95% | Population Tubulin-Different-Phenotype (%) (U2OS [1]; replicate 2): 40% | Total Cell Count (U2OS [1]; replicate 2): 114 | Growth Rate (Fibroblast [2]; 0 h, replicate number 2, timepoint 0 hours): 0 | Growth Rate (Fibroblast [2]; [5]): 1 | Growth Rate (Fibroblast [2]; [6]): 0 | Growth Rate (Fibroblast [2]; 12 h, replicate number 2, timepoint 12 hours): 1 | Growth Rate (Fibroblast [2]; [7]): 0 | Growth Rate (Fibroblast [2]; [8]): 0 | Growth Rate (Fibroblast [2]; [9]): 1 | Growth Rate (U2OS [3]; 0 h, replicate number 1, timepoint 0 hours): 0 | Growth Rate (U2OS [3]; [5]): 0 | Growth Rate (U2OS [3]; [6]): 0 | Growth Rate (U2OS [3]; [7]): 0 | Growth Rate (U2OS [3]; [8]): 0 | Growth Rate (U2OS [3]; [9]): 1 | Population Apoptotic (%) (Fibroblast [4]; 12 h, replicate 1): 85% and 52% and 61% | Population Fragmented Nuclei (%) (Fibroblast [4]; 12 h, replicate 1): 25% and 26% and 24% | Population Healthy Nuclei (%) (Fibroblast [4]; 12 h, replicate 1): 45% and 60% and 58% | Population Hoechst High Intensity Objects (%) (Fibroblast [4]; 12 h, replicate 1): 20% and 11% and 13% | Population Membrane Permeable-Phenotype (%) (Fibroblast [4]; 12 h, replicate 1): 9% and 15% and 6% | Population Normal (%) (Fibroblast [4]; 12 h, replicate 1): 79% and 88% and 86% | Population Pyknosed Nuclei (%) (Fibroblast [4]; 12 h, replicate 1): 29% and 13% and 17% | Population Apoptotic (%) (Fibroblast [4]; 12 h, replicate 2): 100% and 42% and 47% | Population Membrane Permeable-Phenotype (%) (Fibroblast [4]; 12 h, replicate 2): 23% and 14% and 8% | Population Normal (%) (Fibroblast [4]; 12 h, replicate 2): 62% and 60% and 92% | Population Tubulin-Different-Phenotype (%) (Fibroblast [4]; 12 h, replicate 2): 23% and 57% and 64% | Total Cell Count (Fibroblast [4]; 12 h, replicate 2): 78 and 61 and 79 | Population Apoptotic (%) (Fibroblast [4]; 24 h, replicate 1): 60% and 72% and 64% | Population Fragmented Nuclei (%) (Fibroblast [4]; 24 h, replicate 1): 35% and 25% and 24% | Population Healthy Nuclei (%) (Fibroblast [4]; 24 h, replicate 1): 50% and 61% and 62% | Population Hoechst High Intensity Objects (%) (Fibroblast [4]; 24 h, replicate 1): 21% and 14% and 16% | Population Membrane Permeable-Phenotype (%) (Fibroblast [4]; 24 h, replicate 1): 8% and 4% | Population Mitotic Cells (%) (Fibroblast [4]; 24 h, replicate 1): 40% and 27% and 36% | Population Normal (%) (Fibroblast [4]; 24 h, replicate 1): 78% and 85% and 83% | Population Pyknosed Nuclei (%) (Fibroblast [4]; 24 h, replicate 1): 14% and 13% and 12% | Population Apoptotic (%) (Fibroblast [4]; 24 h, replicate 2): 33% and 28% and 40% | Population Healthy Nuclei (%) (Fibroblast [4]; 24 h, replicate 2): 44% and 25% and 66% | Population Mitotic Cells (%) (Fibroblast [4]; 24 h, replicate 2): 66% and 71% and 60% | Population Normal (%) (Fibroblast [4]; 24 h, replicate 2): 60% and 91% | Population Tubulin-Different-Phenotype (%) (Fibroblast [4]; 24 h, replicate 2): 20% and 55% and 44% | Total Cell Count (Fibroblast [4]; 24 h, replicate 2): 74 and 58 and 92 | Population Apoptotic (%) (Fibroblast [4]; 48 h, replicate 1): 55% | Population Fragmented Nuclei (%) (Fibroblast [4]; 48 h, replicate 1): 44% | Population Healthy Nuclei (%) (Fibroblast [4]; 48 h, replicate 1): 42% | Population Hoechst High Intensity Objects (%) (Fibroblast [4]; 48 h, replicate 1): 22% | Population Membrane Permeable-Phenotype (%) (Fibroblast [4]; 48 h, replicate 1): 0% | Population Mitochondria Different-Phenotype (%) (Fibroblast [4]; 48 h, replicate 1): 40% | Population Mitotic Cells (%) (Fibroblast [4]; 48 h, replicate 1): 44% | Population Normal (%) (Fibroblast [4]; 48 h, replicate 1): 77% | Population Pyknosed Nuclei (%) (Fibroblast [4]; 48 h, replicate 1): 12% | Population Tubulin-Different-Phenotype (%) (Fibroblast [4]; 48 h, replicate 1): 86% | Total Cell Count (Fibroblast [4]; 48 h, replicate 1): 90 | Population Apoptotic (%) (Fibroblast [4]; 48 h, replicate 2): 0% | Population Fragmented Nuclei (%) (Fibroblast [4]; 48 h, replicate 2): 28% | Population Healthy Nuclei (%) (Fibroblast [4]; 48 h, replicate 2): 71% | Population Hoechst High Intensity Objects (%) (Fibroblast [4]; 48 h, replicate 2): 9% | Population Membrane Permeable-Phenotype (%) (Fibroblast [4]; 48 h, replicate 2): 11% | Population Mitochondria Different-Phenotype (%) (Fibroblast [4]; 48 h, replicate 2): 3% | Population Mitotic Cells (%) (Fibroblast [4]; 48 h, replicate 2): 0% | Population Normal (%) (Fibroblast [4]; 48 h, replicate 2): 90% | Population Pyknosed Nuclei (%) (Fibroblast [4]; 48 h, replicate 2): 0% | Population Tubulin-Different-Phenotype (%) (Fibroblast [4]; 48 h, replicate 2): 70% | Total Cell Count (Fibroblast [4]; 48 h, replicate 2): 42
